Key:
Histamine H2 receptor [1] = molecular target: T1, Histamine H2 receptor (Cavia porcellus, UniProt P47747); test: Agonist activity at guinea pig histamine H2 receptor stably transfected in HEK293T cells co-expressing NlucN-mGs/gpH2R-NlucC by mini-G protein recruitment assay; type: functional, cell-based
Mu-type opioid receptor = Mu-type opioid receptor (Homo sapiens, UniProt P35372); test: Displacement of [3H]diprenorphine from human mu-opioid receptor […] in HEK293T cell membrane incubated for 2 hrs by scintillation counting analysis; type: cell membranes
Summary of the method: (§1)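 Transiently transfected HEK293T membranes in 50 mM Tris, pH 7.4. α2A: 10 μg/well, 0.5 nM [3H]RX821002, nonspecific with 10 μM RX821002. μOR: 6 μg/well, 0.3 nM [3H]diprenorphine, nonspecific with 10 μM naloxone. Ki from IC50 by Cheng–Prusoff.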

D(4) dopamine receptor = molecular target: T2, D(4) dopamine receptor (Homo sapiens, UniProt P21917); test: Displacement of [3H]N-methylspiperone from human D4.4 receptor stably expressed in HEK293T cells co-expressing ElucN-betaarr2 hD4.4R-ELuc incubated for 60 mins by scintillation counting analysis; type: cell-based
T2 sequence (P21917 whole entry): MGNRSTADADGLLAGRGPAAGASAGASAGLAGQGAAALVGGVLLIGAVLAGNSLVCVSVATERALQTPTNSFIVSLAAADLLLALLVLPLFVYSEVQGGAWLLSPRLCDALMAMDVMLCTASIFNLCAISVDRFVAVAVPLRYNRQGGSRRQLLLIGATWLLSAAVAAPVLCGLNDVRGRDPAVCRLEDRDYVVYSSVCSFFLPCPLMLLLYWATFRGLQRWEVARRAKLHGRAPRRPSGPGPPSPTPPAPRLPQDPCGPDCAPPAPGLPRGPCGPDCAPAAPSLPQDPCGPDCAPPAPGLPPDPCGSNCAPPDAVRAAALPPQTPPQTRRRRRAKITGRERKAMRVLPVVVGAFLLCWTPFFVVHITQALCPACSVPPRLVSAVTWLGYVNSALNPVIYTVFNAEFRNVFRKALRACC

Histamine H1 receptor = Histamine H1 receptor (Homo sapiens, UniProt P35367)
D(1A) dopamine receptor = D(1A) dopamine receptor (Homo sapiens, UniProt P21728); test: Displacement of [3H]SCH23390 from human D1 receptor stably expressed in HEK293T cells co-expressing luciferase and CEK incubated for 60 mins by scintillation counting analysis; type: cell-based
Histamine H4 receptor = Histamine H4 receptor (Homo sapiens, UniProt Q9H3N8)
[2] = molecular target: Muscarinic acetylcholine receptor M3 (Homo sapiens, UniProt P20309); test: Displacement of [3H]N-methylscopolamine from human muscarinic acetylcholine M3 receptor stably expressed in CHO cells by radioligand competition binding based analysis; type: cell-based
Summary of the method: (§2)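 Whole CHO cells stably expressing hM1–hM5, competed against [3H]N-methylscopolamine. Kd/applied concentrations in nM: M1 0.17/0.2, M2 0.10/0.2, M3 0.12/0.2, M4 0.052/0.1, M5 0.20/0.3.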

[3] = molecular target: Beta-2 adrenergic receptor (Homo sapiens, UniProt P07550); test: Displacement of [3H]CGP12177 from human beta-2 adrenergic receptor […] in HEK293T cell membrane incubated for 2 hrs by scintillation counting analysis; type: cell membranes
Summary of the method: (§3)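 Membranes of transiently transfected HEK293T cells in 25 mM HEPES, 5 mM MgCl2, 1 mM EDTA, 0.01% BSA, pH 7.4. β1 at 2 μg/well, β2 at 4 μg/well, with 0.2 nM [3H]CGP12177. Nonspecific binding with 10 μM CGP12177. IC50 converted to Ki by Cheng–Prusoff.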

D(2) dopamine receptor = D(2) dopamine receptor (Homo sapiens, UniProt P14416); type: functional, cell-based, HEK293T;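 further: agonist mode, β-arrestin2 recruitment to the human D2 long isoform stably expressed in HEK293T cells, read by split luciferase complementation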
[4] = molecular target: T3, Muscarinic acetylcholine receptor M5 (Homo sapiens, UniProt P08912); test: Displacement of [3H]N-methylscopolamine from human muscarinic acetylcholine M5 receptor stably expressed in CHO cells by radioligand competition binding based analysis; type: cell-based; summary of the method: as §2
T3 sequence (P08912 whole entry): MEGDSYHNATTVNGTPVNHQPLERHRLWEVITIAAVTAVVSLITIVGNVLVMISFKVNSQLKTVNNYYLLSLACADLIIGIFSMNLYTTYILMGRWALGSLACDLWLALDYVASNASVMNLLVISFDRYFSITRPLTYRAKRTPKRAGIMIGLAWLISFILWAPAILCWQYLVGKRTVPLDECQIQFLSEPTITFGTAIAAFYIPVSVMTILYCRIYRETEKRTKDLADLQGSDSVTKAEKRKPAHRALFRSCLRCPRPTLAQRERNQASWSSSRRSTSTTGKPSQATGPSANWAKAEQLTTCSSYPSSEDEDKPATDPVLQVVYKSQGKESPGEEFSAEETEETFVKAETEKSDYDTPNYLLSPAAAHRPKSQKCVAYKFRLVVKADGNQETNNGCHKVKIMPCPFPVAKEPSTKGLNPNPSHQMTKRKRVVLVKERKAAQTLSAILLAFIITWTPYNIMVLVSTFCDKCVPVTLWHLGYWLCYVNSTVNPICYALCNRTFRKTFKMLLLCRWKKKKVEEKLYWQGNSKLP

Histamine H2 receptor [5] = molecular target: T1, Histamine H2 receptor; test: Agonist activity at histamine H2 receptor in spontaneous beating guinea pig right atrium assessed as increase in heart beat; type: functional, tissue-based, Right cardiac atrium
[6] = molecular target: T4, Alpha-2A adrenergic receptor (Homo sapiens, UniProt P08913); test: Displacement of [3H]RX821002 from human alpha-2A adrenergic receptor […] in HEK293T cell membrane incubated for 2 hrs by scintillation counting analysis; type: cell membranes; summary of the method: as §1
T4 sequence (P08913 whole entry): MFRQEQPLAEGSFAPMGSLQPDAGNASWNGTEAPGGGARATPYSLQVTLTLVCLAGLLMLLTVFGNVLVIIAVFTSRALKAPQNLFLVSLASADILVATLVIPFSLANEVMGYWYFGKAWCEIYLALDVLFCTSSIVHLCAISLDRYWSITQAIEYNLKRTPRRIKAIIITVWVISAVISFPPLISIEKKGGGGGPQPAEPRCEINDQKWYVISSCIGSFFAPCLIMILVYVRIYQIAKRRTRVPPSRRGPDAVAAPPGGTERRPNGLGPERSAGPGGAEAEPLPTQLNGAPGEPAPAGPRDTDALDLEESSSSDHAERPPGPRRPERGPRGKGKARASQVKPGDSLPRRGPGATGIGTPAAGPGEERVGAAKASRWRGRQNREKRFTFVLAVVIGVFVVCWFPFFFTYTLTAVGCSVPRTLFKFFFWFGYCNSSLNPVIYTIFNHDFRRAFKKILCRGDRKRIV

[7] = molecular target: Beta-1 adrenergic receptor (Homo sapiens, UniProt P08588); test: Displacement of [3H]CGP12177 from human beta-1 adrenergic receptor […] in HEK293T cell membrane incubated for 2 hrs by scintillation counting analysis; type: cell membranes; summary of the method: as §3
Sequence of Beta-1 adrenergic receptor (P08588 whole entry): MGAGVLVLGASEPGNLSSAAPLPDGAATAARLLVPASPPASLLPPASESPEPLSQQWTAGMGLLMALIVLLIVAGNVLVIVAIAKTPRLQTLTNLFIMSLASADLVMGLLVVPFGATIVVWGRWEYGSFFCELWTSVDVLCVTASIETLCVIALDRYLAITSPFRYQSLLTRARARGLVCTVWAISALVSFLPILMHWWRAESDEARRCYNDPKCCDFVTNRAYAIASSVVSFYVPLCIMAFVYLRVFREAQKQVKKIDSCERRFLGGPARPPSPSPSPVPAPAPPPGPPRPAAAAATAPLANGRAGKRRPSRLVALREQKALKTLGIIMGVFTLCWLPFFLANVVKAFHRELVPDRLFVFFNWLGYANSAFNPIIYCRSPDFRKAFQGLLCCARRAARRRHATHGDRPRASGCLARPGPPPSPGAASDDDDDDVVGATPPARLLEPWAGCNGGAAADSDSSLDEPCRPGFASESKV

Sequence of D(1A) dopamine receptor (P21728 whole entry): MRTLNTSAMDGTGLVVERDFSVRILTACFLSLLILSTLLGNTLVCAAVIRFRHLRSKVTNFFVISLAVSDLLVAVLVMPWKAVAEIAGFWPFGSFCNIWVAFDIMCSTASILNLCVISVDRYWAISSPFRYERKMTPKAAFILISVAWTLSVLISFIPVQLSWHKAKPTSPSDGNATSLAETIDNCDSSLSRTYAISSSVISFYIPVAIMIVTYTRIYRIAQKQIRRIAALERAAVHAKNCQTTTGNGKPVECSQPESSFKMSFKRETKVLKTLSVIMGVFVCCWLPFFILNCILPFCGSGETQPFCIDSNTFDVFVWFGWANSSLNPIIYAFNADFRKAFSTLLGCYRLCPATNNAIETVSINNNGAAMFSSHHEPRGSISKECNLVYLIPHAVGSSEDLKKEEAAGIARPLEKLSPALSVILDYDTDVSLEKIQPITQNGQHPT
Sequence of Mu-type opioid receptor (P35372 whole entry): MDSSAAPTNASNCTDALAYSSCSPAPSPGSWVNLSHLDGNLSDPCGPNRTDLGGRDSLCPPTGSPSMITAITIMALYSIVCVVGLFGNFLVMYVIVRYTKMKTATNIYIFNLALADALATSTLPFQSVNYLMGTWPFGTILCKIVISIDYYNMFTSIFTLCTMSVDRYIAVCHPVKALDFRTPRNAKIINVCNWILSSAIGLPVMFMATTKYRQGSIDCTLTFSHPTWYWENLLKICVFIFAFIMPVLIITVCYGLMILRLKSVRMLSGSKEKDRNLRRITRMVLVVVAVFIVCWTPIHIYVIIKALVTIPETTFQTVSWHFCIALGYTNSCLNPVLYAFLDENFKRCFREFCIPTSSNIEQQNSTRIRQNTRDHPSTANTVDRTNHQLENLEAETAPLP
Sequence of D(2) dopamine receptor (P14416 whole entry, canonical isoform): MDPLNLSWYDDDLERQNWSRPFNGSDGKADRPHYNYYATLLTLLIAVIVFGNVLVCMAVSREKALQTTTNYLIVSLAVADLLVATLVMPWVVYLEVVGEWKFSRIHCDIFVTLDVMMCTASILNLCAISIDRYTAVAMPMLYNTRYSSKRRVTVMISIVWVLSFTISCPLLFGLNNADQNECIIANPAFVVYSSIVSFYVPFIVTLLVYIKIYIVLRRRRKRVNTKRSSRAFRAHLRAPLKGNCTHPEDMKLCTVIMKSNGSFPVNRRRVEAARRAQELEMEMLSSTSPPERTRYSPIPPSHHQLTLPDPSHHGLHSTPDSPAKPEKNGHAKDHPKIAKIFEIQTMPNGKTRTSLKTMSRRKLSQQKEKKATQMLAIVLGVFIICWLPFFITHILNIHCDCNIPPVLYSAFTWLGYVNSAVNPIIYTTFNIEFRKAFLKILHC
Sequence of Beta-2 adrenergic receptor (P07550 whole entry): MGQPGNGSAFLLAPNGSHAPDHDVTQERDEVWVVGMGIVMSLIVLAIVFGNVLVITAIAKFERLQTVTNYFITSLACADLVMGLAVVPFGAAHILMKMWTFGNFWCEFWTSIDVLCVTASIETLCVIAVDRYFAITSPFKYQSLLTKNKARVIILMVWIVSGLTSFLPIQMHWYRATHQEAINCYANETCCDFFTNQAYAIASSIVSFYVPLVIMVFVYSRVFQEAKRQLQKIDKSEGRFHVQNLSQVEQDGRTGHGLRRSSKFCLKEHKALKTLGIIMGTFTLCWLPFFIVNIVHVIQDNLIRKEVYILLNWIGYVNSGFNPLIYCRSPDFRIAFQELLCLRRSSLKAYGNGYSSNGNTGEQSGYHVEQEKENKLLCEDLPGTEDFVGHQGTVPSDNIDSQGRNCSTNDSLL
T1 sequence (P47747 whole entry): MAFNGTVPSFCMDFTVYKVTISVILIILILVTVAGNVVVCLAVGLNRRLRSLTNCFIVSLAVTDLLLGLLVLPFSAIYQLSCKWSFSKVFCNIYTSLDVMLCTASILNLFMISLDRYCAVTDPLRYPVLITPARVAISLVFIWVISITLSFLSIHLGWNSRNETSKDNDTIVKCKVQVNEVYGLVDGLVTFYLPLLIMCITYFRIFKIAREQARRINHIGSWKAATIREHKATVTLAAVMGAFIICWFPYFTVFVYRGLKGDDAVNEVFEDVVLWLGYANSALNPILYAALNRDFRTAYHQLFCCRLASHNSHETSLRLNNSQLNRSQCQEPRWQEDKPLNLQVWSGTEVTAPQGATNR
Sequence of Histamine H4 receptor (Q9H3N8 whole entry): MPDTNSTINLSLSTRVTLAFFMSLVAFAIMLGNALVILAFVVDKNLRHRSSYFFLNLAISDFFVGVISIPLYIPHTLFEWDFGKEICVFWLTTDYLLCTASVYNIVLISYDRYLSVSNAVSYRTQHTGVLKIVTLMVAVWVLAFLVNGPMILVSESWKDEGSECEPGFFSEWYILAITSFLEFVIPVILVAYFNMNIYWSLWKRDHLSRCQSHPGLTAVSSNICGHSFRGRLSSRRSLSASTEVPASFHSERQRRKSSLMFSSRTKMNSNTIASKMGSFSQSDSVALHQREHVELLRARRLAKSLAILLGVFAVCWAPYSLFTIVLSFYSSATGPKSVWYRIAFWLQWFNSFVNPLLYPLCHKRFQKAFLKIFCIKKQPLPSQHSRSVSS
Sequence of Histamine H1 receptor (P35367 whole entry): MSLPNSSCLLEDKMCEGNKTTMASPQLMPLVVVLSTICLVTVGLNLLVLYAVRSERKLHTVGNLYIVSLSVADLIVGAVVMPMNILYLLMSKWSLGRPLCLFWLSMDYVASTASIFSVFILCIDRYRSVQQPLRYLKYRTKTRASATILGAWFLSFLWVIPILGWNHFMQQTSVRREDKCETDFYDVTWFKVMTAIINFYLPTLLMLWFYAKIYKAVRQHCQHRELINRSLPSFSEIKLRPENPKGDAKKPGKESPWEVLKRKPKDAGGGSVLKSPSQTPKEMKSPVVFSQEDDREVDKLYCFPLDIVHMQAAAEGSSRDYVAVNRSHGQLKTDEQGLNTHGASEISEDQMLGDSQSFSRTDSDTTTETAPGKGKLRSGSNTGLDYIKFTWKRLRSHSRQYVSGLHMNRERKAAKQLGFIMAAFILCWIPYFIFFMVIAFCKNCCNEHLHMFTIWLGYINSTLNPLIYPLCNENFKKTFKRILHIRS
Sequence of Muscarinic acetylcholine receptor M3 (P20309 whole entry): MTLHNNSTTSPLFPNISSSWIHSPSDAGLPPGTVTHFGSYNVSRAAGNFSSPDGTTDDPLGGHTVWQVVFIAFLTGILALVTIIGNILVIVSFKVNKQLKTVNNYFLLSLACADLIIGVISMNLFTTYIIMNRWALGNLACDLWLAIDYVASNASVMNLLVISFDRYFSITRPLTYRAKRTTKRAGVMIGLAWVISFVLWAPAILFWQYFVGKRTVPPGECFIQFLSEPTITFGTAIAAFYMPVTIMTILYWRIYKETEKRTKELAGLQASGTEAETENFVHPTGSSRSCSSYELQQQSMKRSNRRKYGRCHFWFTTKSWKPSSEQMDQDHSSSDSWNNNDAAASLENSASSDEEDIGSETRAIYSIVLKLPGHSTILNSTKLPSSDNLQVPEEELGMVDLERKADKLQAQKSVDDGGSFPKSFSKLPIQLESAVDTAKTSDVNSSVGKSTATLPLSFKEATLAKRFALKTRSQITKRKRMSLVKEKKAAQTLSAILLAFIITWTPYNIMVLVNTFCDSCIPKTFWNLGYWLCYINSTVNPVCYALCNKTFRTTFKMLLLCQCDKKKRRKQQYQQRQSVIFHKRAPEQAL

SMILES	EC50 (Histamine H2 receptor [1])	Kd (Mu-type opioid receptor)	pKi (Mu-type opioid receptor)	Kd (D(4) dopamine receptor)	pKi (D(4) dopamine receptor)	Kd (Histamine H1 receptor)	Ki (Histamine H1 receptor)	Kd (D(1A) dopamine receptor)	Ki (D(1A) dopamine receptor)	Kd (Histamine H4 receptor)	Kd [2]	pKi [2]	Kd [3]	pKi [3]	Kd [4]	pKi [4]	Kd [6]	pKi [6]	Kd [7]	pKi [7]	other results
CCCCCNC(=O)/N=C(\N)NCCCc1nnc(N)s1.O=C(O)C(F)(F)F.O=C(O)C(F)(F)F	4.37 nM	0.09 nM	5.47	0.078 nM	5.65	4.5 nM	6460 nM	0.23 nM	2450 nM	16 nM	0.12 nM	< 5	0.07 nM	4.2	0.2 nM	> 5	0.6 nM	5.31	0.075 nM	< 4	Ki (Histamine H4 receptor): > 10000 nM; EC50 (D(2) dopamine receptor): > 10000 nM; EC50 (Histamine H2 receptor [5]): 5.62 nM
CCCCCNC(=O)/N=C(\N)NCCCc1sc(N)nc1C	–	0.09 nM	5.99	0.078 nM	6.96	–	–	0.23 nM	257 nM	–	0.12 nM	< 5	0.07 nM	4.93	0.2 nM	> 5	0.6 nM	6.05	0.075 nM	4.66	–
N/C(=N\C(=O)NCc1ccccc1)NCCCc1nnc(N)s1	2.19 nM	0.09 nM	5.4	0.078 nM	6.17	4.5 nM	5370 nM	0.23 nM	1380 nM	16 nM	0.12 nM	< 5	0.07 nM	4.4	0.2 nM	> 5	0.6 nM	5.9	0.075 nM	< 4	Ki (Histamine H4 receptor): > 10000 nM; EC50 (D(2) dopamine receptor): > 10000 nM; EC50 (Histamine H2 receptor [5]): 1.32 nM
C[C@@H](NC(=O)/N=C(\N)NCCCc1ncn[nH]1)c1ccccc1	16.2 nM	0.09 nM	4.76	0.078 nM	5.18	4.5 nM	7940 nM	0.23 nM	2190 nM	16 nM	0.12 nM	< 5	0.07 nM	4.45	0.2 nM	< 5	0.6 nM	6.07	0.075 nM	4.31	Ki (Histamine H4 receptor): > 10000 nM; EC50 (D(2) dopamine receptor): > 10000 nM; EC50 (Histamine H2 receptor [5]): 38 nM

Reference: ChEMBL document CHEMBL5149991 (J Med Chem, 2021)
